Data reported in ChEMBL document CHEMBL1250476, “Synthesis and antifungal evaluation of novel triazole derivatives as inhibitors of cytochrome P450 14alpha-demethylase” (2010).
Values after ≈ are worked out from the molar mass of the structure shown.

Key:
Type in all cases: functional
Cryptococcus neoformans = test: Antifungal activity against Cryptococcus neoformans after 72 hrs by micro-broth dilution method
Outline: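 Cryptococcus neoformans tested by NCCLS micro-broth dilution. Compounds were dissolved in DMSO, serially diluted in medium, inoculated and incubated at 35 °C. MIC80 was read at 72 h as the first well showing approximately 80% growth reduction compared with the drug-free well. Values are the mean of three replicate tests.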

Kluyveromyces marxianus = test: Antifungal activity against Candida kefyr by micro-broth dilution method
Outline: (§1)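 MIC80 by broth microdilution in 96-well format following NCCLS. Compounds were dissolved in DMSO, serially diluted in growth medium, inoculated and incubated at 35 °C. The endpoint was the first well with about 80% growth reduction versus the drug-free well. Values are means of three replicate tests.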

Aspergillus fumigatus = test: Antifungal activity against Aspergillus fumigatus by micro-broth dilution method; outline: as §1
Candida tropicalis = test: Antifungal activity against Candida tropicalis by micro-broth dilution method; outline: as §1
Trichophyton rubrum = test: Antifungal activity against Trichophyton rubrum by micro-broth dilution method; outline: as §1
Candida albicans [1] = test: Antifungal activity against Candida albicans SC5314 after 24 hrs by micro-broth dilution method; settings: SC5314, 24 h
Outline: (§2)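 Broth microdilution per NCCLS on Candida albicans. Compounds were dissolved in DMSO, serially diluted in growth medium, inoculated and incubated at 35 °C. Growth was read at 24 h, and MIC80 was taken as the first well with about 80% growth reduction relative to the drug-free control. Values are the mean of three replicates.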

Candida parapsilosis = test: Antifungal activity against Candida parapsilosis by micro-broth dilution method; settings: Lodderomyces parapsilosis; outline: as §1
Candida albicans [2] = test: Antifungal activity against Candida albicans Y0109 after 24 hrs by micro-broth dilution method; settings: Y0109, 24 h; outline: as §2

MIC (Cryptococcus neoformans) [µg/mL]	MIC (Kluyveromyces marxianus) [µg/mL]	MIC (Aspergillus fumigatus) [µg/mL]	MIC (Candida tropicalis) [µg/mL]	MIC (Trichophyton rubrum) [µg/mL]	MIC (Candida albicans [1]) [µg/mL]	MIC (Candida parapsilosis) [µg/mL]	MIC (Candida albicans [2]) [µg/mL]	Compound
16 (≈ 29.4 µM)	0.0156 (≈ 0.0287 µM)	> 64	0.5 (≈ 0.918 µM)	1 (≈ 1.84 µM)	0.25 (≈ 0.459 µM)	1 (≈ 1.84 µM)	0.0156 (≈ 0.0287 µM)	OC(CN(Cc1cn(Cc2ccc(Br)cc2)nn1)C1CC1)(Cn1cncn1)c1ccc(F)cc1F (stereo unspecified)
32 (≈ 63.7 µM)	0.25 (≈ 0.498 µM)	> 64	2 (≈ 3.98 µM)	2 (≈ 3.98 µM)	< 0.125	4 (≈ 7.97 µM)	0.0156 (≈ 0.0311 µM)	CC(C)N(Cc1cn(Cc2cccc(Cl)c2)nn1)CC(O)(Cn1cncn1)c1ccc(F)cc1F (stereo unspecified)
8 (≈ 14.9 µM)	0.25 (≈ 0.466 µM)	> 64	0.25 (≈ 0.466 µM)	0.25 (≈ 0.466 µM)	4 (≈ 7.46 µM)	0.5 (≈ 0.932 µM)	0.0156 (≈ 0.0291 µM)	CC(C)N(Cc1cn(Cc2ccc(Cl)cc2Cl)nn1)CC(O)(Cn1cncn1)c1ccc(F)cc1F (stereo unspecified)
16 (≈ 33.1 µM)	0.0625 (≈ 0.129 µM)	> 64	1 (≈ 2.07 µM)	2 (≈ 4.14 µM)	1 (≈ 2.07 µM)	4 (≈ 8.27 µM)	0.25 (≈ 0.517 µM)	OC(CN(Cc1cn(Cc2ccc(F)cc2)nn1)C1CC1)(Cn1cncn1)c1ccc(F)cc1F (stereo unspecified)
64 (≈ 130 µM)	1 (≈ 2.04 µM)	> 64	4 (≈ 8.15 µM)	4 (≈ 8.15 µM)	1 (≈ 2.04 µM)	4 (≈ 8.15 µM)	0.0625 (≈ 0.127 µM)	N#Cc1ccc(Cn2cc(CN(CC(O)(Cn3cncn3)c3ccc(F)cc3F)C3CC3)nn2)cc1 (stereo unspecified)
8 (≈ 14.6 µM)	0.25 (≈ 0.458 µM)	> 64	1 (≈ 1.83 µM)	1 (≈ 1.83 µM)	< 0.125	4 (≈ 7.32 µM)	0.0625 (≈ 0.114 µM)	CC(C)N(Cc1cn(Cc2ccc(Br)cc2)nn1)CC(O)(Cn1cncn1)c1ccc(F)cc1F (stereo unspecified)
4 (≈ 8.24 µM)	0.0625 (≈ 0.129 µM)	> 64	< 0.125	< 0.125	< 0.125	0.25 (≈ 0.515 µM)	0.0156 (≈ 0.0321 µM)	CC(C)N(Cc1cn(Cc2cccc(F)c2)nn1)CC(O)(Cn1cncn1)c1ccc(F)cc1F (stereo unspecified)
8 (≈ 17.1 µM)	0.0625 (≈ 0.134 µM)	64 (≈ 137 µM)	< 0.125	< 0.125	< 0.125	0.25 (≈ 0.535 µM)	0.0039 (≈ 0.00834 µM)	CC(C)N(Cc1cn(Cc2ccccc2)nn1)CC(O)(Cn1cncn1)c1ccc(F)cc1F (stereo unspecified)
16 (≈ 32.5 µM)	0.25 (≈ 0.508 µM)	> 64	< 0.125	< 0.125	1 (≈ 2.03 µM)	0.5 (≈ 1.02 µM)	0.0156 (≈ 0.0317 µM)	CC(C)N(Cc1cn(Cc2ccc(C#N)cc2)nn1)CC(O)(Cn1cncn1)c1ccc(F)cc1F (stereo unspecified)
16 (≈ 32 µM)	0.0156 (≈ 0.0312 µM)	> 64	0.5 (≈ 1 µM)	2 (≈ 4 µM)	0.25 (≈ 0.5 µM)	2 (≈ 4 µM)	0.25 (≈ 0.5 µM)	OC(CN(Cc1cn(Cc2ccc(Cl)cc2)nn1)C1CC1)(Cn1cncn1)c1ccc(F)cc1F (stereo unspecified)
0.0625 (≈ 0.117 µM)	0.0156 (≈ 0.0291 µM)	> 64	0.0156 (≈ 0.0291 µM)	0.0156 (≈ 0.0291 µM)	0.0039 (≈ 0.00727 µM)	0.0625 (≈ 0.117 µM)	< 0.125	CC(C)N(Cc1cn(Cc2c(Cl)cccc2Cl)nn1)CC(O)(Cn1cncn1)c1ccc(F)cc1F (stereo unspecified)
32 (≈ 62.4 µM)	0.0625 (≈ 0.122 µM)	> 64	2 (≈ 3.9 µM)	1 (≈ 1.95 µM)	< 0.125	8 (≈ 15.6 µM)	0.0625 (≈ 0.122 µM)	CC(C)N(Cc1cn(Cc2ccccc2[N+](=O)[O-])nn1)CC(O)(Cn1cncn1)c1ccc(F)cc1F (stereo unspecified)
64 (≈ 130 µM)	0.25 (≈ 0.508 µM)	> 64	16 (≈ 32.5 µM)	16 (≈ 32.5 µM)	< 0.125	16 (≈ 32.5 µM)	0.0625 (≈ 0.127 µM)	CC(C)N(Cc1cn(Cc2cccc(C#N)c2)nn1)CC(O)(Cn1cncn1)c1ccc(F)cc1F (stereo unspecified)
2 (≈ 4.12 µM)	0.0625 (≈ 0.129 µM)	> 64	< 0.125	< 0.125	< 0.125	0.25 (≈ 0.515 µM)	0.0156 (≈ 0.0321 µM)	CC(C)N(Cc1cn(Cc2ccccc2F)nn1)CC(O)(Cn1cncn1)c1ccc(F)cc1F (stereo unspecified)
1 (≈ 1.83 µM)	0.0156 (≈ 0.0285 µM)	16 (≈ 29.3 µM)	< 0.125	< 0.125	< 0.125	< 0.125	0.0156 (≈ 0.0285 µM)	CC(C)N(Cc1cn(Cc2ccccc2Br)nn1)CC(O)(Cn1cncn1)c1ccc(F)cc1F (stereo unspecified)
1 (≈ 2.09 µM)	0.0156 (≈ 0.0325 µM)	64 (≈ 133 µM)	< 0.125	< 0.125	< 0.125	< 0.125	0.0156 (≈ 0.0325 µM)	Cc1ccc(Cn2cc(CN(CC(O)(Cn3cncn3)c3ccc(F)cc3F)C3CC3)nn2)cc1 (stereo unspecified)
4 (≈ 7.97 µM)	0.25 (≈ 0.498 µM)	> 64	0.5 (≈ 0.996 µM)	0.5 (≈ 0.996 µM)	< 0.125	2 (≈ 3.98 µM)	0.0625 (≈ 0.125 µM)	CC(C)N(Cc1cn(Cc2ccc(Cl)cc2)nn1)CC(O)(Cn1cncn1)c1ccc(F)cc1F (stereo unspecified)

The next lines start with the molecule.

Compound	MIC (Cryptococcus neoformans) [µg/mL]	MIC (Kluyveromyces marxianus) [µg/mL]	MIC (Aspergillus fumigatus) [µg/mL]	MIC (Candida tropicalis) [µg/mL]	MIC (Trichophyton rubrum) [µg/mL]	MIC (Candida albicans [1]) [µg/mL]	MIC (Candida parapsilosis) [µg/mL]	MIC (Candida albicans [2]) [µg/mL]
OC(CN(Cc1cn(Cc2ccccc2Cl)nn1)C1CC1)(Cn1cncn1)c1ccc(F)cc1F (stereo unspecified)	4 (≈ 8 µM)	0.0156 (≈ 0.0312 µM)	> 64	< 0.125	< 0.125	< 0.125	0.25 (≈ 0.5 µM)	0.0625 (≈ 0.125 µM)
CCCCCn1cc(CN(CC(O)(Cn2cncn2)c2ccc(F)cc2F)C2CC2)nn1 (stereo unspecified)	32 (≈ 71.8 µM)	0.25 (≈ 0.561 µM)	> 64	0.25 (≈ 0.561 µM)	< 0.125	< 0.125	0.5 (≈ 1.12 µM)	0.0625 (≈ 0.14 µM)
N#Cc1ccccc1Cn1cc(CN(CC(O)(Cn2cncn2)c2ccc(F)cc2F)C2CC2)nn1 (stereo unspecified)	64 (≈ 130 µM)	1 (≈ 2.04 µM)	> 64	1 (≈ 2.04 µM)	2 (≈ 4.08 µM)	0.25 (≈ 0.51 µM)	2 (≈ 4.08 µM)	16 (≈ 32.6 µM)
CN(C/C=C/C#CC(C)(C)C)Cc1cccc2ccccc12 [TERBINAFINE]	8 (≈ 27.5 µM)	0.0625 (≈ 0.214 µM)	0.25 (≈ 0.858 µM)	< 0.125	< 0.125	16 (≈ 54.9 µM)	< 0.125	2 (≈ 6.86 µM)
OC(CN(Cc1cn(Cc2cccc(Cl)c2)nn1)C1CC1)(Cn1cncn1)c1ccc(F)cc1F (stereo unspecified)	64 (≈ 128 µM)	0.0156 (≈ 0.0312 µM)	> 64	4 (≈ 8 µM)	4 (≈ 8 µM)	1 (≈ 2 µM)	8 (≈ 16 µM)	0.0156 (≈ 0.0312 µM)
O=[N+]([O-])c1ccc(Cn2cc(CN(CC(O)(Cn3cncn3)c3ccc(F)cc3F)C3CC3)nn2)cc1 (stereo unspecified)	16 (≈ 31.3 µM)	0.0039 (≈ 0.00764 µM)	> 64	0.25 (≈ 0.49 µM)	0.5 (≈ 0.979 µM)	< 0.125	1 (≈ 1.96 µM)	0.25 (≈ 0.49 µM)
CCC(C)n1ncn(-c2ccc(N3CCN(c4ccc(OCC5COC(Cn6cncn6)(c6ccc(Cl)cc6Cl)O5)cc4)CC3)cc2)c1=O (stereo unspecified) [ITRACONAZOLE]	0.125 (≈ 0.177 µM)	0.0625 (≈ 0.0886 µM)	2 (≈ 2.83 µM)	< 0.0625	0.0625 (≈ 0.0886 µM)	< 0.0625	0.0625 (≈ 0.0886 µM)	0.0625 (≈ 0.0886 µM)
OC(CN(Cc1cn(Cc2ccccc2F)nn1)C1CC1)(Cn1cncn1)c1ccc(F)cc1F (stereo unspecified)	8 (≈ 16.5 µM)	0.0156 (≈ 0.0323 µM)	> 64	0.5 (≈ 1.03 µM)	0.25 (≈ 0.517 µM)	0.5 (≈ 1.03 µM)	1 (≈ 2.07 µM)	0.0625 (≈ 0.129 µM)
CC(=O)N1CCN(c2ccc(OCC3COC(Cn4ccnc4)(c4ccc(Cl)cc4Cl)O3)cc2)CC1 (stereo unspecified) [KETOCONAZOLE]	0.5 (≈ 0.941 µM)	0.0625 (≈ 0.118 µM)	0.125 (≈ 0.235 µM)	< 0.125	< 0.125	< 0.125	< 0.125	< 0.125
C[C@@H]1[C@H](O)[C@@H](C)/C=C/C=C/C=C/C=C/C=C/C=C/C=C/[C@H](O[C@@H]2O[C@H](C)[C@@H](O)[C@H](N)[C@@H]2O)C[C@@H]2O[C@](O)(C[C@@H](O)C[C@@H](O)[C@H](O)CC[C@@H](O)C[C@@H](O)CC(=O)O[C@H]1C)C[C@H](O)[C@H]2C(=O)O [AMPHOTERICIN B]	4 (≈ 4.33 µM)	0.25 (≈ 0.271 µM)	32 (≈ 34.6 µM)	0.25 (≈ 0.271 µM)	1 (≈ 1.08 µM)	8 (≈ 8.66 µM)	0.125 (≈ 0.135 µM)	4 (≈ 4.33 µM)
Cc1cccc(Cn2cc(CN(CC(O)(Cn3cncn3)c3ccc(F)cc3F)C3CC3)nn2)c1 (stereo unspecified)	2 (≈ 4.17 µM)	0.0156 (≈ 0.0325 µM)	64 (≈ 133 µM)	< 0.125	< 0.125	0.5 (≈ 1.04 µM)	< 0.125	0.0156 (≈ 0.0325 µM)
O=[N+]([O-])c1cccc(Cn2cc(CN(CC(O)(Cn3cncn3)c3ccc(F)cc3F)C3CC3)nn2)c1 (stereo unspecified)	64 (≈ 125 µM)	0.0156 (≈ 0.0306 µM)	> 64	4 (≈ 7.84 µM)	0.25 (≈ 0.49 µM)	4 (≈ 7.84 µM)	8 (≈ 15.7 µM)	0.0625 (≈ 0.122 µM)
OC(CN(Cc1cn(Cc2c(Cl)cccc2Cl)nn1)C1CC1)(Cn1cncn1)c1ccc(F)cc1F (stereo unspecified)	64 (≈ 120 µM)	0.25 (≈ 0.468 µM)	> 64	4 (≈ 7.49 µM)	1 (≈ 1.87 µM)	4 (≈ 7.49 µM)	4 (≈ 7.49 µM)	0.0625 (≈ 0.117 µM)
CCc1ccc(Cn2cc(CN(CC(O)(Cn3cncn3)c3ccc(F)cc3F)C3CC3)nn2)cc1 (stereo unspecified)	1 (≈ 2.03 µM)	0.25 (≈ 0.507 µM)	> 64	2 (≈ 4.05 µM)	2 (≈ 4.05 µM)	4 (≈ 8.1 µM)	4 (≈ 8.1 µM)	0.25 (≈ 0.507 µM)
OC(CN(Cc1cn(Cc2cccc(F)c2)nn1)C1CC1)(Cn1cncn1)c1ccc(F)cc1F (stereo unspecified)	> 64	0.0156 (≈ 0.0323 µM)	64 (≈ 132 µM)	< 0.125	< 0.125	< 0.125	< 0.125	0.0625 (≈ 0.129 µM)
